From ChEMBL document CHEMBL4396895, “Identification and Optimization of Novel Cathepsin C Inhibitors Derived from EGFR Inhibitors” (J Med Chem, 2019)
Activity calls are given as the source filed them. No cut-off for these calls is given here.

Tests used:
Mus musculus [1] = assay: In vivo inhibition of CatC in C57BL/6 mouse blood at 20 mg/kg, po single dose using Gly-Phe-AFC as substrate measured 8 hrs post dose for up to 90 mins by fluorescence assay relative to control; details: C57BL/6, Blood
[2] = Drug uptake in C57BL/6 mouse lung at 10 mg/kg, po by LC-MS/MS analysis; type: ADME, organism-based; details: in vivo
[3] = Cmax in C57BL/6 mouse at 10 mg/kg, po by LC-MS/MS analysis; type: ADME, organism-based; design: dose 10 mg/kg, route oral; details: in vivo
Summary of the method: (§1)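 Male C57BL/6 mice (n = 3) were dosed with a single IV dose of 2 mg/kg or an IP or PO dose of 10 mg/kg. Vehicle: 0.5% Methocel and 0.1% Tween-80 in citrate buffer, pH 3. Blood was drawn by eye puncture at several time points and analysed by LC-MS/MS. Parameters came from noncompartmental analysis of individual animals and are reported as means.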

[4] = Intrinsic clearance in rat liver microsomes assessed per mg protein measured after 60 mins in presence of NADPH by LC-MS/MS analysis; type: ADME, Microsome; details: read-out: CLH
Dipeptidyl peptidase 1 [5] = molecular target: T1, Dipeptidyl peptidase 1 (Homo sapiens, UniProt P53634); assay: Inhibition of cathepsin C in human THP1 cells using H-Gly-Phe-AFC as substrate preincubated for 4 hrs followed by substrate addition and measured after 60 mins; type: cell-based
T1 sequence (P53634 25-134 limits assumed): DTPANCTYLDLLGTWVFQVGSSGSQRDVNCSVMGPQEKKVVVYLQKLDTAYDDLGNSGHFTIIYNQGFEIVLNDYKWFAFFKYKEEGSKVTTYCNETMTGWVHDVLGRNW
T1 sequence (P53634 231-394 limits assumed): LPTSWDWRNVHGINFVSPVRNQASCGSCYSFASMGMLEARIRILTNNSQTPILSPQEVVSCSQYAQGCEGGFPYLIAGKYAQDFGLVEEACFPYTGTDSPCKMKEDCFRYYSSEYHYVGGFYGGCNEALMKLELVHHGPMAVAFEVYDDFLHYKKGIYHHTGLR
T1 sequence (P53634 395-463 limits assumed): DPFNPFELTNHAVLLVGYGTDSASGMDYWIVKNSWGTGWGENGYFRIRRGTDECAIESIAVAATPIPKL
Summary of the method: (§2)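 THP1 or U937 cells, grown in RPMI 1640 with 10% FBS, were seeded at 1.0 × 10^6/mL. They were preincubated with threefold serial dilutions of compound for 4 h at 37 °C. H-Gly-Phe-AFC was then added from a 100 μM solution and fluorescence was read after 60 min at 37 °C. Values are means of at least two experiments.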

[6] = AUC infinity in C57BL/6 mouse at 10 mg/kg, po by LC-MS/MS analysis; type: ADME, organism-based; design: dose 10 mg/kg, time infinity, route oral; details: in vivo
Summary of the method: as §1

Cytochrome P450 2C19 = Cytochrome P450 2C19 (Homo sapiens, UniProt P33261); assay: Inhibition of CYP2C19 (unknown origin); type: ADME
Cytochrome P450 2C19, sequence (P33261 whole entry, canonical isoform): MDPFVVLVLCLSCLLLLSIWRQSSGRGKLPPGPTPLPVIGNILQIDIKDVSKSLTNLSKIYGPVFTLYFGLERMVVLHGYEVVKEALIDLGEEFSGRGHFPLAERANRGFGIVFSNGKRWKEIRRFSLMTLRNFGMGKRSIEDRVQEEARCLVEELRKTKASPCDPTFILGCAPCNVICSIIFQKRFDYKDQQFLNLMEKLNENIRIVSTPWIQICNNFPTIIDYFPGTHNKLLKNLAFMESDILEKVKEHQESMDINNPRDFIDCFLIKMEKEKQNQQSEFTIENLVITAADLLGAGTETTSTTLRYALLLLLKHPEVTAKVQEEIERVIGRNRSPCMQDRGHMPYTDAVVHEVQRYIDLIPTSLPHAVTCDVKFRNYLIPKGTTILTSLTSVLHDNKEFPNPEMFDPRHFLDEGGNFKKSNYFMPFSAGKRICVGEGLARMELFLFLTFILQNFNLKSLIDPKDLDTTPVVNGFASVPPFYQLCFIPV
Summary of the method: (§3)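 Tested against recombinant human cytochrome P450 isoforms 1A2, 2D6, 3A4, 2C9 and 2C19.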

[7] = AUC infinity in C57BL/6 mouse at 2 mg/kg, iv by LC-MS/MS analysis; type: ADME, organism-based; design: dose 2 mg/kg, time infinity, route intravenous; details: in vivo
Summary of the method: as §1

[8] = Drug uptake in C57BL/6 mouse kidney at 10 mg/kg, po by LC-MS/MS analysis; type: ADME, organism-based; details: in vivo
Dipeptidyl peptidase 1 [9] = molecular target: T1, Dipeptidyl peptidase 1; assay: Inhibition of cathepsin C in human U937 cells using H-Gly-Phe-AFC as substrate preincubated for 4 hrs followed by substrate addition and measured after 60 mins; type: cell-based
Summary of the method: as §2

Mus musculus [10] = assay: In vivo inhibition of CatC in po dosed C57BL/6 mouse bone marrow assessed as reduction in CatG activation administered twice daily for 6 days using N-succinyl-Ala-Ala-Pro-Phe-pNA as substrate measured up to 90 mins by fluorescence assay; type: functional, organism-based
Summary of the method: (§4)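 C57BL/6 mice (20−25 g; n = 10 per group) received oral doses twice daily at 6.7, 20 or 60 mg/kg for 6 days. The vehicle group got 0.5% Methocel and 0.1% Tween-80 in 100 mM citrate buffer, pH 3. Blood was drawn by eye puncture 14 h after the last dose. Bone marrow was flushed from femurs and tibias with ice-cold RPMI 1640. Cells were lysed in 50 mM Tris pH 7.4, 750 mM NaCl, 1% Triton X-100, sonicated on ice and stored at −80 °C. Lysates were diluted by protein content, with blood diluted 5-fold more than marrow. Kinetics were followed for up to 90 min. Results are % of the vehicle mean.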

Cytochrome P450 1A2 = molecular target: T2, Cytochrome P450 1A2 (Homo sapiens, UniProt P05177); assay: Inhibition of CYP1A2 (unknown origin); type: ADME
T2 sequence (P05177 whole entry): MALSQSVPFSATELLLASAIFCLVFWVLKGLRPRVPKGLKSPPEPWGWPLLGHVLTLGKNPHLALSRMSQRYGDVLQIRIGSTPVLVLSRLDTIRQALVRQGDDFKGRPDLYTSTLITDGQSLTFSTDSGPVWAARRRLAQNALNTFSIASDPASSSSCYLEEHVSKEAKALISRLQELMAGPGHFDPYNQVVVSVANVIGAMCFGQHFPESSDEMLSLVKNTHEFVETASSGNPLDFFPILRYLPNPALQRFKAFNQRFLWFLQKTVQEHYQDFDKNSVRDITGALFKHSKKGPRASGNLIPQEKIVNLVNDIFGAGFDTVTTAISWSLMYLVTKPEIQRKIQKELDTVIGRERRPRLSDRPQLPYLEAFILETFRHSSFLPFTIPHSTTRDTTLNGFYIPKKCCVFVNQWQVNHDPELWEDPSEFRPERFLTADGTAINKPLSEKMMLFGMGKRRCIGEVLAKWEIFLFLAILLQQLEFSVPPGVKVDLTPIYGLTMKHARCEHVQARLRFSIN
Summary of the method: as §3

Mus musculus [11] = assay: In vivo inhibition of CatC in po dosed C57BL/6 mouse blood assessed as reduction in CatG activation administered twice daily for 6 days using N-succinyl-Ala-Ala-Pro-Phe-pNA as substrate measured up to 90 mins by fluorescence assay; type: functional, organism-based
Summary of the method: as §4

[12] = Bioavailability in C57BL/6 mouse at 10 mg/kg, ip by LC-MS/MS analysis; type: ADME, organism-based; details: in vivo
Summary of the method: as §1

Mus musculus [13] = assay: In vivo inhibition of CatC in po dosed C57BL/6 mouse bone marrow assessed as reduction in neutrophil elastase activation administered twice daily for 6 days using methoxysuccinyl-Ala-Ala-Pro-Val-AMC as substrate measured up to 90 mins by fluorescence assay; type: functional, organism-based
Summary of the method: as §4

Cytochrome P450 2D6 = Cytochrome P450 2D6 (Homo sapiens, UniProt P10635); assay: Inhibition of CYP2D6 (unknown origin); type: ADME
Cytochrome P450 2D6, sequence (P10635 whole entry): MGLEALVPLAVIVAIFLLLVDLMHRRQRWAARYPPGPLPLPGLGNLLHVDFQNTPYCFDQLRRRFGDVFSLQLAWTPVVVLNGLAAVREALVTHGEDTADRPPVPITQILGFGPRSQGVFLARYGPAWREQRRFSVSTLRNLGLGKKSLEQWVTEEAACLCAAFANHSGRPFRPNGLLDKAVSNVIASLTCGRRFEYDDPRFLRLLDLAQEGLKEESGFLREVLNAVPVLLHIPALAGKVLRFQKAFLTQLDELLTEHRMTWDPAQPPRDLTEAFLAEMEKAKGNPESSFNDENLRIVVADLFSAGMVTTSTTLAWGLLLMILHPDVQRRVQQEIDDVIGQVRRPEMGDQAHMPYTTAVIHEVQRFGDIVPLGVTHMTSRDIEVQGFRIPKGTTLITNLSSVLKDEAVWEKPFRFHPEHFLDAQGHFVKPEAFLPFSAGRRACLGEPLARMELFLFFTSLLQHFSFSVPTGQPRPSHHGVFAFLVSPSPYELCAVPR
Summary of the method: as §3

[14] = Half life in C57BL/6 mouse at 10 mg/kg, po by LC-MS/MS analysis; type: ADME, organism-based; details: in vivo
Summary of the method: as §1

[15] = Tmax in C57BL/6 mouse at 10 mg/kg, ip by LC-MS/MS analysis; type: ADME, organism-based; details: in vivo
Summary of the method: as §1

Mus musculus [16] = assay: In vivo inhibition of CatC in po dosed C57BL/6 mouse bone marrow assessed as reduction in proteinase 3 activation administered twice daily for 6 days using aminobenzoyl-Val-Ala-Asp-Cys-Ala-Asp-Gln-ethylenediamine 2,4-dinitrophenyl as substrate measured up to 90 mins by fluorescence assay; type: functional, organism-based
Summary of the method: as §4

Mus musculus [17] = assay: In vivo inhibition of CatC in po dosed C57BL/6 mouse blood assessed as reduction in proteinase 3 activation administered twice daily for 6 days using aminobenzoyl-Val-Ala-Asp-Cys-Ala-Asp-Gln-ethylenediamine 2,4-dinitrophenyl as substrate measured up to 90 mins by fluorescence assay; type: functional, organism-based
Summary of the method: as §4

Mus musculus [18] = assay: Protection against C57BL/6 mouse model of caerulein-induced acute pancreatitis at 20 mg/kg, po pretreated twice daily for 6 days followed by caerulein-challenge at 1 hr interval for 8 hrs and measured 1 hr post-last caerulein-challenge by H and E staining-based histological analysis
[19] = AUC infinity in C57BL/6 mouse at 10 mg/kg, ip by LC-MS/MS analysis; type: ADME, organism-based; design: dose 10 mg/kg, route intraperitoneal, time infinity; details: in vivo
Summary of the method: as §1

Drug uptake [2]: Active
Cmax [3]: 184 ng/mL
microsomal CLint [4]: 6.3 µL/min/mg
IC50 (Dipeptidyl peptidase 1 [5]): 1.9 nM
inhibition (Dipeptidyl peptidase 1 [5]): Dose-dependent effect
AUC(0-inf) [6]: 1360 ng·h/mL
IC50 (Cytochrome P450 2C19): > 10000 nM
AUC(0-inf) [7]: 1220 ng·h/mL
Drug uptake [8]: Active
IC50 (Dipeptidyl peptidase 1 [9]): 3.4 nM
inhibition (Dipeptidyl peptidase 1 [9]): Dose-dependent effect
IC50 (Cytochrome P450 1A2): > 10000 nM
bioavailability [12]: 20.3%
IC50 (Cytochrome P450 2D6): > 10000 nM
half-life [14]: 3.06 h
Tmax [15]: 0 h
AUC(0-inf) [19]: 1240 ng·h/mL
SMILES: C=CC(=O)Nc1cc(Oc2nc(Nc3ccc(N4CCN(C)CC4)cc3OC)ccc2N2CCCCC2)ccc1C
inhibition in vivo at 20 mg/kg (Mus musculus [1]): 80%
inhibition (Mus musculus [10]): Dose-dependent effect
inhibition (Mus musculus [11]): Dose-dependent effect
inhibition (Mus musculus [13]): Dose-dependent effect
inhibition (Mus musculus [16]): Dose-dependent effect
inhibition (Mus musculus [17]): Dose-dependent effect
Activity (Mus musculus [18]): Active
